Assays:
Brain [1] = assay: Drug uptake in FVB mouse whole brain at 73+/-29 uCi, iv at 90 mins by PET imaging; type: ADME, organism-based; conditions: in vivo, 1.5 h
Method in brief: (§1)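 Dynamic microPET ran 120 min with frames of 20 s to 20 min, without attenuation or scatter correction. Decay-corrected whole-brain curves expressed as SUV = (%ID/cm3) × (g body weight).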

Brain [2] = assay: Drug uptake in FVB mouse whole brain at 73+/-29 uCi, iv administered 30 mins post-ciproxifan treatment measured at 4.5 mins by PET imaging; type: ADME, organism-based; conditions: in vivo, 0.075 h; method in brief: as §1
Brain [3] = assay: Drug uptake in FVB mouse whole brain at 73+/-29 uCi, iv administered 30 mins post-(R)-(4-fluorophenyl)(2-(2-(2-methylpyrrolidin-1-yl)ethyl)benzofuran-5-yl)methanone treatment measured at 90 mins by PET imaging; type: ADME, organism-based; conditions: in vivo, 1.5 h; method in brief: as §1
Brain [4] = assay: Drug uptake in FVB mouse whole brain at 73+/-29 uCi, iv administered 30 mins post-(R)-(2-(2-(2-methylpyrrolidin-1-yl)ethyl)benzofuran-5-yl)(4-nitrophenyl)methanone treatment measured at 90 mins by PET imaging; type: ADME, organism-based; conditions: in vivo, 1.5 h; method in brief: as §1
Hippocampus [5] = assay: Drug uptake in rhesus monkey hippocampus at 3.91+/-0.46 mCi, iv by PET imaging; type: ADME, organism-based, Macaca mulatta; conditions: in vivo
Method in brief: (§2)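 Male rhesus monkeys (7.3 ± 0.8 kg; n = 4 baseline), ketamine 10 mg/kg i.m. then 1.5% isoflurane in O2. […] [18F]ligand given i.v. Focus 220 microPET, 180 min (one scan 120 min), 45 frames 30 s–5 min, scatter/attenuation corrected, decay-corrected; template-normalized regions; uptake as SUV.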

[6] = Drug uptake in rhesus monkey thalamus at 3.91+/-0.46 mCi, iv by PET imaging; type: ADME, organism-based, Macaca mulatta; conditions: in vivo; method in brief: as §2
Striatum [7] = assay: Drug uptake in rhesus monkey striatum at 3.91+/-0.46 mCi, iv at 180 mins by PET imaging; type: ADME, organism-based, Macaca mulatta; conditions: in vivo, 3 h; method in brief: as §2
[8] = Drug uptake in rhesus monkey frontal cortex at 3.91+/-0.46 mCi, iv at 180 mins by PET imaging; type: ADME, organism-based, Macaca mulatta; conditions: in vivo, 3 h; method in brief: as §2
[9] = Drug uptake in rhesus monkey cerebellum at 3.91+/-0.46 mCi, iv at 180 mins by PET imaging; type: ADME, organism-based, Macaca mulatta; conditions: in vivo, 3 h
Hippocampus [10] = assay: Drug uptake in rhesus monkey hippocampus at 3.91+/-0.46 mCi, iv at 180 mins by PET imaging; type: ADME, organism-based, Macaca mulatta; conditions: in vivo, 3 h; method in brief: as §2
[11] = Drug uptake in rhesus monkey thalamus at 3.91+/-0.46 mCi, iv at 180 mins by PET imaging; type: ADME, organism-based, Macaca mulatta; conditions: in vivo, 3 h; method in brief: as §2
[12] = Drug uptake in rhesus monkey skull at 3.91+/-0.46 mCi, iv at 180 mins by PET imaging; type: ADME, organism-based, Macaca mulatta; conditions: in vivo, 3 h
Striatum [13] = assay: Drug uptake in rhesus monkey striatum at 3.91+/-0.46 mCi, iv administered 30 mins post-ciproxifan treatment measured at 180 mins by PET imaging; type: ADME, organism-based, Macaca mulatta; conditions: in vivo, 3 h; method in brief: as §2
[14] = Drug uptake in rhesus monkey frontal cortex at 3.91+/-0.46 mCi, iv administered 30 mins post-ciproxifan treatment measured at 180 mins by PET imaging; type: ADME, organism-based, Macaca mulatta; conditions: in vivo, 3 h; method in brief: as §2
[15] = Drug uptake in rhesus monkey cerebellum at 3.91+/-0.46 mCi, iv administered 30 mins post-ciproxifan treatment measured at 180 mins by PET imaging; type: ADME, organism-based, Macaca mulatta; conditions: in vivo, 3 h
Hippocampus [16] = assay: Drug uptake in rhesus monkey hippocampus at 3.91+/-0.46 mCi, iv administered 30 mins post-ciproxifan treatment measured at 180 mins by PET imaging; type: ADME, organism-based, Macaca mulatta; conditions: in vivo, 3 h; method in brief: as §2
[17] = Drug uptake in rhesus monkey thalamus at 3.91+/-0.46 mCi, iv administered 30 mins post-ciproxifan treatment measured at 180 mins by PET imaging; type: ADME, organism-based, Macaca mulatta; conditions: in vivo, 3 h; method in brief: as §2
Striatum [18] = assay: Drug uptake in rhesus monkey striatum at 3.91+/-0.46 mCi, iv administered 30 mins post-(R)-(4-fluorophenyl)(2-(2-(2-methylpyrrolidin-1-yl)ethyl)benzofuran-5-yl)methanone treatment measured up to 180 mins by PET imaging; type: ADME, organism-based, Macaca mulatta; conditions: in vivo; method in brief: as §2
[19] = Drug uptake in rhesus monkey frontal cortex at 3.91+/-0.46 mCi, iv administered 30 mins post-(R)-(4-fluorophenyl)(2-(2-(2-methylpyrrolidin-1-yl)ethyl)benzofuran-5-yl)methanone treatment measured up to 180 mins by PET imaging; type: ADME, organism-based, Macaca mulatta; conditions: in vivo
[20] = Drug uptake in rhesus monkey cerebellum at 3.91+/-0.46 mCi, iv administered 30 mins post-(R)-(4-fluorophenyl)(2-(2-(2-methylpyrrolidin-1-yl)ethyl)benzofuran-5-yl)methanone treatment measured up to 180 mins by PET imaging; type: ADME, organism-based, Macaca mulatta; conditions: in vivo
Hippocampus [21] = assay: Drug uptake in rhesus monkey hippocampus at 3.91+/-0.46 mCi, iv administered 30 mins post-(R)-(4-fluorophenyl)(2-(2-(2-methylpyrrolidin-1-yl)ethyl)benzofuran-5-yl)methanone treatment measured up to 180 mins by PET imaging; type: ADME, organism-based, Macaca mulatta; conditions: in vivo; method in brief: as §2
[22] = Drug uptake in rhesus monkey thalamus at 3.91+/-0.46 mCi, iv administered 30 mins post-(R)-(4-fluorophenyl)(2-(2-(2-methylpyrrolidin-1-yl)ethyl)benzofuran-5-yl)methanone treatment measured up to 180 mins by PET imaging; type: ADME, organism-based, Macaca mulatta; conditions: in vivo; method in brief: as §2
[23] = Drug uptake in rhesus monkey skull at 3.91+/-0.46 mCi, iv administered 30 mins post-(R)-(4-fluorophenyl)(2-(2-(2-methylpyrrolidin-1-yl)ethyl)benzofuran-5-yl)methanone treatment measured up to 180 mins by PET imaging; type: ADME, organism-based, Macaca mulatta; conditions: in vivo
[24] = Metabolic stability in monkey whole blood assessed as compound remaining after 2.5 hrs by radio-HPLC; type: ADME, tissue-based, Macaca mulatta; conditions: rhesus monkey, read-out: Stability
Method in brief: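 [18F]Radioligand was incubated in monkey whole blood at room temperature for 2.5 h in vitro, n = 6. Unchanged fraction was measured by radio-HPLC on reverse-phase C18 in a radial compression module, eluted at 2.0 mL/min with MeOH:H2O:Et3N (85:15:0.1).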

[25] = Metabolic stability in monkey plasma assessed as compound remaining after 2.5 hrs by radio-HPLC; type: ADME, cell-free, Macaca mulatta; conditions: rhesus monkey, read-out: Stability
Method in brief: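 Radioligand incubated in monkey plasma in vitro at room temperature for 2.5 h; percent unchanged by reverse-phase radio-HPLC (C18 radial compression, MeOH:H2O:Et3N 85:15:0.1, 2.0 mL/min); n = 6.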

Plasma [26] = assay: Drug metabolism in rhesus monkey plasma assessed as decrease in unchanged compound at 3.87 mCi, iv by radio-HPLC; type: ADME, organism-based, Macaca mulatta; conditions: in vivo
Plasma [27] = assay: Drug metabolism in rhesus monkey plasma assessed as decrease in unchanged compound at 3.87 mCi, iv administered 30 mins post-ciproxifan treatment by radio-HPLC; type: ADME, organism-based, Macaca mulatta; conditions: in vivo, 0.5 h
Plasma [28] = assay: Drug metabolism in rhesus monkey plasma assessed as decrease in unchanged compound at 3.87 mCi, iv administered 30 mins post-(R)-(4-fluorophenyl)(2-(2-(2-methylpyrrolidin-1-yl)ethyl)benzofuran-5-yl)methanone treatment by radio-HPLC; type: ADME, organism-based, Macaca mulatta; conditions: in vivo, 0.5 h
Plasma [29] = assay: Drug metabolism in rhesus monkey plasma assessed as radiometabolite formation at 3.87 mCi, iv by radio-HPLC; type: ADME, organism-based, Macaca mulatta; conditions: in vivo
Plasma [30] = assay: Drug metabolism in rhesus monkey plasma assessed as radiometabolite formation at 3.87 mCi, iv administered 30 mins post-ciproxifan treatment by radio-HPLC; type: ADME, organism-based, Macaca mulatta; conditions: in vivo, 0.5 h
Plasma [31] = assay: Drug metabolism in rhesus monkey plasma assessed as radiometabolite formation at 3.87 mCi, iv administered 30 mins post-(R)-(4-fluorophenyl)(2-(2-(2-methylpyrrolidin-1-yl)ethyl)benzofuran-5-yl)methanone treatment by radio-HPLC; type: ADME, organism-based, Macaca mulatta; conditions: in vivo, 0.5 h
[32] = Unbound fraction in rhesus monkey plasma at 3.91+/-0.46 mCi, iv by ultrafiltration; type: ADME, organism-based, Macaca mulatta
Method in brief: (§3)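 Arterial plasma from monkeys scanned at baseline or 30 min after unlabeled ligand (1.0 mg/kg i.v.) pretreatment; free fraction of [18F]ligand measured by ultrafiltration, each plasma sample in triplicate.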

[33] = Unbound fraction in rhesus monkey plasma at 3.91+/-0.46 mCi, iv administered 30 mins post-(R)-(4-fluorophenyl)(2-(2-(2-methylpyrrolidin-1-yl)ethyl)benzofuran-5-yl)methanone treatment by ultrafiltration; type: ADME, organism-based, Macaca mulatta; method in brief: as §3
Brain [34] = assay: Drug metabolism in rhesus monkey brain assessed as radiodefluorination at 3.91 mCi, iv by PET; conditions: in vivo

With `C[C@@H]1CCCN1CCc1cc2cc(C(=O)c3ccc([18F])cc3)ccc2o1` the SUV (Brain [1]) was 2.3, the SUV (Brain [2]) was 1.98 and the SUV (Brain [3]) was < 1.2. For the same compound, the SUV (Brain [4]) was < 1.2, the Drug uptake (Hippocampus [5]) was “Active” and the Drug uptake [6] was “Active”. The Drug uptake (Striatum [7]) was “Not Active”, the Drug uptake [8] was “Not Active” and the Drug uptake [9] was “Not Active”. The Drug uptake (Hippocampus [10]) was “Not Active”, the Drug uptake [11] was “Not Active” and the Drug uptake [12] was “Not Active”. For the same compound, the Drug uptake (Striatum [13]) was “Not Active”, the Drug uptake [14] was “Not Active” and the Drug uptake [15] was “Active”. For the same compound, the Drug uptake (Hippocampus [16]) was “Not Active”, the Drug uptake [17] was “Not Active” and the Drug uptake (Striatum [18]) was “Not Active”. For the same compound, the Drug uptake [19] was “Not Active”, the Drug uptake [20] was “Not Active” and the Drug uptake (Hippocampus [21]) was “Not Active”. For the same compound, the Drug uptake [22] was “Not Active”, the Drug uptake [23] was “Not Active” and the remaining at 2.5 h [24] was 98.4%. For the same compound, the remaining at 2.5 h [25] was 99.2%, the Drug metabolism (Plasma [26]) was “Active” and the Drug metabolism (Plasma [27]) was “Active”. The Drug metabolism (Plasma [28]) was “Active”, the Drug metabolism (Plasma [29]) was “Active” and the Drug metabolism (Plasma [30]) was “Active”. For the same compound, the Drug metabolism (Plasma [31]) was “Active”, the fraction unbound [32] was 0.0208 and the fraction unbound at 0.5 h [33] was 0.014. The Drug metabolism (Brain [34]) was “Not Active”.

From ChEMBL document CHEMBL2029214, “Radiosynthesis and evaluation of an (18)F-labeled positron emission tomography (PET) radioligand for brain histamine subtype-3 receptors based on a nonimidazole 2-aminoethylbenzofuran chemotype” (J Med Chem, 2012)
